Screening data as filed in PubChem.
CASP6 VEID inh = blocks human caspase-6 cleavage activity. P55212. purified caspase-6, Z-VEID-R110 cleavage fluorescence. inhibition, % at 12.5 µM. actives 0.53% (n = 350,000);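 active means mean inhibition across replicates at least about 35%, with every replicate also reaching that limit, limit read from the data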;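 further: 0% = median of neutral control wells and 100% = no fluorescence left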
TDP2 absorb = blocks human TDP2 phosphodiesterase activity. recombinant TDP2, T5PNP hydrolysis, p-nitrophenol absorbance 415 nm. O95551. AID 720702. actives 0.34% (n = 370,000). inhibition, % at 12.8 µM;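 active means inhibition above the mean of all tested compounds plus 3 SD, set per campaign, cut at about 25% in these data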;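 further: 0% = DMSO with enzyme and 100% = buffer with substrate but no TDP2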
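Read-out basis: percent inhibition. System: recombinant human TDP2. Buffer or medium: Mg2+-containing Tris-HCl buffer, pH 7.5. Repeats: single replicate. Timing: reaction 2 h, 37 °C. Benchmarks: high control without enzyme, low control DMSO plus TDP2. Probe or stimulus: 5 mM T5PNP. Doses: 12.8 µM only. Measured by: epi absorbance of p-nitrophenol freed from T5PNP by hydrolysis.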
NSD2 HMT inh = blocks human histone methyltransferase NSD2. NSD2 peptide methylation, AlphaScreen, 120 min. actives 0.54% (n = 310,000). AID 743445. inhibition, % at 12.5 µM. O96028; in the data active means inhibition above about 50%
Target sequence (O96028 whole entry, looked up): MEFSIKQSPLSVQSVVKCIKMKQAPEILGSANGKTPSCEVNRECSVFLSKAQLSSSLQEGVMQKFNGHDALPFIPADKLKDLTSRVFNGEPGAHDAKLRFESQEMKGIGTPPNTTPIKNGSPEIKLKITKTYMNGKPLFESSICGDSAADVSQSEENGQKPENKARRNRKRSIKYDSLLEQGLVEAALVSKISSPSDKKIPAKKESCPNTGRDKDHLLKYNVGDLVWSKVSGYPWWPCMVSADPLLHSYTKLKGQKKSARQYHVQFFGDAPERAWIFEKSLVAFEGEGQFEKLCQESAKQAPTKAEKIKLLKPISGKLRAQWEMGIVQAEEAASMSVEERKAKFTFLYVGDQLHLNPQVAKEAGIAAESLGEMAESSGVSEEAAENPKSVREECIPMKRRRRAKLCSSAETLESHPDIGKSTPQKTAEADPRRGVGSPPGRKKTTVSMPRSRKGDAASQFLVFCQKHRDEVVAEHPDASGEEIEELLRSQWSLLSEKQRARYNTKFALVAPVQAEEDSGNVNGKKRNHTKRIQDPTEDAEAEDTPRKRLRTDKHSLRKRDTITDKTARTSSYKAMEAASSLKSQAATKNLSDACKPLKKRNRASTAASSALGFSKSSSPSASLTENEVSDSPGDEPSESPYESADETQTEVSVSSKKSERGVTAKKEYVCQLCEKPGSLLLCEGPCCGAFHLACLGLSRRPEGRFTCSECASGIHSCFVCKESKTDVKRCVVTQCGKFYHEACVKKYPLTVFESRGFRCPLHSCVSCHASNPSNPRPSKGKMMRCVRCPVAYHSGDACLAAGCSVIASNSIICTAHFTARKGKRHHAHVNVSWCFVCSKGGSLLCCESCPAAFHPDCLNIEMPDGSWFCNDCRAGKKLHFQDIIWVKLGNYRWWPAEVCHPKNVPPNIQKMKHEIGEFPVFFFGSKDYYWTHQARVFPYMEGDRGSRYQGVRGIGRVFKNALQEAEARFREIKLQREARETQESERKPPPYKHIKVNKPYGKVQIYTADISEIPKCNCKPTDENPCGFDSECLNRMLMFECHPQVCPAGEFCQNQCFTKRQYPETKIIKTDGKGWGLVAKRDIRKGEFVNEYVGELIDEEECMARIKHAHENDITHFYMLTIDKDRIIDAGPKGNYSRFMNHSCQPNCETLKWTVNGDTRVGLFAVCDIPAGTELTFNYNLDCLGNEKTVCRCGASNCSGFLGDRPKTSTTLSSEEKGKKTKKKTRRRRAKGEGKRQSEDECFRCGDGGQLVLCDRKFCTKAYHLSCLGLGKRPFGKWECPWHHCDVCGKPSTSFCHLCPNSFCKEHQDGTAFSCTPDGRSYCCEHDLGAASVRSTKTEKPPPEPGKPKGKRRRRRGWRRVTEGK
UHRF1 MBD2 ctr = UHRF1 methyl-DNA binding inhibition. UHRF1 binding to methylated oligo, TR-FRET. AID 687016. Q96T88. inhibition, % at 4.4 µM. actives 0.75% (n = 370,000); in the data active means inhibition above about 21%;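 further: UHRF1 SRA domain binding a hemimethylated CpG hairpin DNA probe; 0% = median of test compound wells and 100% = reference inhibitor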
MBD2 DNA inh = inhibitors of human MBD2 binding to methylated oligonucleotide. TR-FRET. actives 0.31% (n = 370,000). inhibition, % at 4.4 µM; in the data active means inhibition above about 13%
LEDGF integ inh = blocks HIV-1 LEDGF/p75-dependent DNA integration. TR-FRET IN-LEDGF/p75 DNA integration, Eu/Cy5. inhibition, % at 3.7 µM. actives 0.64% (n = 370,000);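 active means inhibition above the screen-wide mean plus 3 SD, cut at about 13% in these data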;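 further: signal is the Cy5 over europium emission ratio at 671 and 618 nm; 0% = plate median of compound wells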
Active calls of the source: *; · = no result given. Hits are enriched below; roughly 1.8% of the tested compounds scored in any of these assays.

SMILES	CASP6 VEID inh	TDP2 absorb	NSD2 HMT inh	UHRF1 MBD2 ctr	MBD2 DNA inh	LEDGF integ inh
COc1ccccc1NC(=O)N[C@@H]1C=C[C@@H](CC(=O)NCc2ccc(Cl)c(Cl)c2)O[C@H]1CO	-1	·	·	·	·	·
O=C(O)c1cccc(Nc2ccnc(Nc3cccc(C(=O)O)c3)n2)c1	35*	-4	2	2	-2	5
O=C(C[C@@H]1CC[C@H](NC(=O)Nc2cc(F)ccc2F)[C@H](CO)O1)Nc1ccc(-c2ccccc2)cc1	6	·	·	·	·	·
Cc1cc(Cl)ccc1OCCCC(=O)OCC(=O)c1c(N)n(C)c(=O)n(C)c1=O	1	2	-1	0	7	1
Cc1cc(Br)ccc1SCC(=O)OCC(=O)NCc1ccco1	48*	12	1	16	6	6
CCCOc1cc2c(C#N)c(N3CCCC3)nc(N)c2c(N)n1	39*	2	·	-15	-5	-2
Cn1nc(-c2ccccc2)c(CN2CCN(c3ncccn3)CC2)c1Cl	0	12	-2	34*	7	7
COc1cccc(CNC(=O)CCn2ccc3cc(S(=O)(=O)N4CCCC4)ccc32)c1	70*	3	-1	0	-5	-1
NC(CO)C(=O)NNCc1ccc(O)c(O)c1O (stereo not drawn)	8	-5	·	11	7	43*
C[C@@H]1CCCCO[C@@H](CN(C)C(=O)Nc2ccc(C(F)(F)F)cc2)[C@H](C)CN([C@@H](C)CO)C(=O)c2cc(NC(=O)NC3CCCCC3)ccc2O1	-1	·	·	·	·	·
O=C(NCC(c1ccco1)N1CCc2ccccc21)c1cccc([N+](=O)[O-])c1 (stereo not drawn)	63*	-1	7	-2	5	1
O=C(C[C@H]1C(=O)N(C2CCCCC2)C[C@@H]1c1ccccc1)Nc1ccc(Br)cc1	2	6	·	22*	12	10
C[C@H]1CCCCO[C@@H](CN(C)C(=O)C2CCCCC2)[C@@H](C)CN([C@@H](C)CO)C(=O)c2cc(NC(=O)CCC(F)(F)F)ccc2O1	0	·	·	·	·	·
CN(C)C(=O)c1cc2c(c(-c3cccc(C4=CCCCC4)c3)n1)[C@@H](CCO)N(S(C)(=O)=O)C2	3	·	·	·	·	·
COc1ccc2c3c([nH]c2c1)[C@H](CO)N(C(=O)c1cnccn1)CC31CCN(S(C)(=O)=O)CC1	-2	·	·	·	·	·
C[C@H](CO)N1C[C@H](C)[C@H](CN(C)C(=O)CN2CCOCC2)Oc2ncc(C3=CCCCC3)cc2C1=O	2	·	·	·	·	·
O=C(COC(=O)c1ccc(S(=O)(=O)NCc2ccco2)cc1)Nc1ccccc1	2	2	1	-2	1	2
N#Cc1ccc(-c2ccc3c(c2)[C@@H]2[C@@H](CCN2C(=O)C2CCCC2)[C@H](CO)N3)cc1	0	·	·	·	·	·
O=C(NCC(c1cccs1)N1CCOCC1)c1ccc([N+](=O)[O-])cc1 (stereo not drawn)	·	-3	-2	25*	1	-1
O=C1c2ccccc2C(=O)c2[nH]c(=O)[nH]c21	83*	38*	35	-5	-12	3
C[C@@H]1CCC2[C@](C)(CO)[C@@H](O)CC[C@]2(C)[C@@]12CC[C@@](CO)(CC(=O)O)O2 (stereo partly drawn)	0	-9	0	3	1	-3
O=C(NCC(c1cccs1)N1CCOCC1)c1cn(-c2ccccc2)nc1-c1ccccc1 (stereo not drawn)	0	-16	47	3	2	-2
CCCNC(=O)C[C@@H]1CC[C@H]2[C@H](COc3ccc(NC(=O)c4cccc(C(F)(F)F)c4)cc3C(=O)N2C)O1	2	·	·	·	·	·
CCOC(=O)[C@H]1[C@H]2COc3ccc(Cl)cc3[C@@H]2N2C(=O)CN(Cc3ccc(C)cc3)C(=O)[C@@]12C	40*	-8	·	3	1	0
C[C@@H]1CCCCO[C@H](CN(C)S(C)(=O)=O)[C@@H](C)CN([C@@H](C)CO)C(=O)c2cc(NS(=O)(=O)c3cn(C)cn3)ccc2O1	1	·	·	·	·	·
SMILES	CASP6 VEID inh	TDP2 absorb	NSD2 HMT inh	UHRF1 MBD2 ctr	MBD2 DNA inh	LEDGF integ inh
Cc1sc2nc3n(c(=O)c2c1C)CCCS3	·	-3	-3	0	-9	0
CC(OC(=O)C1=NN(c2ccccc2)C(=O)CC1)C(=O)NC1CCCCC1C (stereo not drawn)	-4	4	-1	48*	1	3
O=C(c1ccc2c(c1)OCO2)N1CC(=O)N2[C@H](C1)[C@H](c1ccc(C#CCC3CCCC3)cc1)[C@@H]2CO	4	·	·	·	·	·
C[C@H]1CN([C@@H](C)CO)C(=O)c2cc(NS(=O)(=O)c3ccc(F)cc3)ccc2O[C@@H]1CN(C)S(=O)(=O)c1cccs1	-1	·	·	·	·	·
Cc1cnc(C(=O)N2CCc3c([nH]c4ccccc34)C2c2ccc(F)cc2)cn1 (stereo not drawn)	1	-7	1	21*	4	0
O=[N+]([O-])c1cc([N+](=O)[O-])c2cccnc2c1Oc1ccccc1O	45*	-6	11	-9	-13	-4
C[C@H]1CCCCO[C@@H](CN(C)Cc2ccc(C(=O)O)cc2)[C@@H](C)CN([C@@H](C)CO)C(=O)c2cc(NS(=O)(=O)c3ccc(F)cc3)ccc2O1	0	·	·	·	·	·
C[C@@H]1CN([C@H](C)CO)C(=O)c2cccc(NS(C)(=O)=O)c2O[C@@H]1CN(C)Cc1ccccc1	-3	·	·	·	·	·
CC1Cc2ccccc2N1C(=O)COC(=O)c1ccco1 (stereo not drawn)	3	3	-4	0	4	-5
COc1ccccc1Cc1c(-c2ccc(Cl)cc2)nc2ccc(C)cn12	3	-5	·	21*	5	-1
COc1cc(/C=N/NC(=O)c2cc(-c3ccco3)nc3ccccc23)cc(OC)c1O	-1	-5	14	-1	8	2
CCc1ccc(S(=O)(=O)Nc2ccc(-c3ccc4nncn4n3)cc2)s1	-1	-2	1	23*	0	-4
COc1ccc(S(=O)(=O)N2CCN(Cc3ccc(OCCO)cc3)CC2)cc1	1	·	·	·	·	·
S=C(c1ccc(-c2ccc(Br)cc2)o1)N1CCCCC1	54*	-12	2	-2	-4	2
CC1CCc2c(sc(NC(=O)c3ccco3)c2C(=O)O)C1 (stereo not drawn)	-3	-10	-1	3	-3	-1
O=C(O)c1ccccc1C(=O)c1ccc(Sc2ccc(Cl)cc2)c([N+](=O)[O-])c1	9	-13	12	21*	0	1
CCC/C(=N\NC(=O)c1cccc(C)c1)c1ccccc1	0	-5	-4	33*	0	4
O=C1C2C3C=CC(CC3)C2C(=O)N1c1nccs1 (stereo not drawn)	67*	-5	27	21*	6	0
Cc1oc2c(c1C(=O)O)C(=O)c1ccccc1C2=O	58*	11	·	-7	-13	7
Cc1cc(Cl)ccc1NNC(N)=S	-5	-3	3	22*	7	1
O=C(c1ccccc1)N1CC2(C1)[C@@H](c1ccccc1)[C@@H](CO)N2CC1CC1	-1	·	·	·	·	·
